From ChEMBL document CHEMBL4513216, “Probing the Open Global Health Chemical Diversity Library for Multistage-Active Starting Points for Next-Generation Antimalarials” (ACS Infect Dis, 2020) come the findings set out here.

This series in a line: Toxicity liver stage against HepG2, at 10uM. The format is cell-based. Set-up: test concentration 10 uM, cell line HepG2-A16-CD81EGFP. Conditions: human, HepG2-A16-CD81EGFP cells; read-out: INHIBITION
An outline of the steps: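 Uninfected HepG2-A16-CD81EGFP cells, 3 × 10^3 per well, 1536-well, plated on prespotted compound at 10 μM final, parasite-free screening media added to match infected plates; puromycin 10 μM positive, DMSO 0.5% negative; run in parallel with 48 h PbLuc assay at 37 °C, 5% CO2; viability by CellTiter-Glo luminescence, normalized to controls.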
Regarding `CN1CCC(CNC(=O)NCc2ccc(F)cc2)CC1`, the cytotoxicity at 10 µM is -10.1%.
As for `O=C(CCCc1ccccc1)Nc1cnc(N2CCOCC2)nc1`, the figure is -13.9%; as for `CS(=O)(=O)NC[C@@H]1OC[C@H]2CN(C(=O)c3ccccc3)CC[C@H]21`, 10.3%; as for `CC[C@H](C)[C@H](NC(=O)Cc1csc(-c2cccc(Cl)c2)n1)C(=O)O`, -7.48%.
As for `O=C(NCc1ccccc1)N1CCC2(CC(=O)N(c3ccsc3)C2)C1` (centres undefined), the figure is -9.64%; as for `NC(=O)c1cc(CC2CCCN(c3cnccn3)C2)ncn1` (centres undefined), -1.15%.
As for `CC(=O)N1CCCC(Cc2cnc(-n3ccnc3)cn2)C1` (centres undefined), the figure is -21.7%; as for `O=C(c1cncnc1)N1Cc2ccccc2OC2(CCOCC2)C1`, -8.46%; as for `O=C(CCSc1ccc(F)cc1)N1CCN(c2cnccn2)CC1`, -42.8%.
Turning to `O=C(CNC(=O)Nc1cccc(-c2nccs2)c1)NCCO`, the cytotoxicity at 10 µM was -2.77%.
Take `Cc1ccc(-c2cnc(CCC(=O)NCCN3CCOCC3)o2)cc1C`: the cytotoxicity at 10 µM turned out to be 7.36%.
To `COCc1ccccc1NC(=O)NC(C)c1ccc(C)o1` (centres undefined) belongs 0.205%; to `CC(C)NC(=O)C1CCN(Cn2ccc(-c3ccc(F)cc3)n2)CC1`, 7.07%; to `FC(F)(F)c1ccnc(N2CCCOCC2)c1`, -1.41%.
To `CN1CCN(c2ccc(F)cc2NC(=O)NCC[S+](C)[O-])CC1` (centres undefined) belongs -10.7%; to `COc1ccc(C2CCN(C(=O)c3ncccc3OC(C)C)C2)cc1` (centres undefined), -6.45%.
As to `Cc1cccc(C2(CNC(=O)C(C)NC(N)=O)CCCC2)c1` (centres undefined), the cytotoxicity at 10 µM worked out at 7.19%.
As for `COc1cc(C(C#N)NC(=O)CC2=CCCCC2)cc(OC)c1OC` (centres undefined), the figure is 3.2%; as for `Cc1nc(CNC(=O)NCC(O)c2cccc(Cl)c2)cs1` (centres undefined), -16.1%; as for `CC(C)Cc1noc(CN(C)c2ncccn2)n1`, 5.23%.
`CNC(=O)[C@@H]1C[C@H](N)CN1Cc1cc2cc(C)cc(C)c2[nH]c1=O`: the cytotoxicity at 10 µM is -1.72%.
To `CS(=O)(=O)NC1CCN(C(=O)c2cnc(-c3cccnc3)nc2)CC1` belongs -6.47%; to `O=C1NCCN(CC2CCCCC2)C1CC(=O)N1CCc2n[nH]cc2C1` (centres undefined), -3.76%.
As for `Cc1ccccc1CCC1CCCN(C(=O)Cc2cc(=O)[nH]c(N)n2)C1` (centres undefined), the figure is 4.6%; as for `Cn1ccnc1C(NCc1ccc(Br)cc1)c1ccccc1` (centres undefined), -6.39%; as for `Cc1nnc2n1CCN(C(=O)c1cc(Cl)c(Br)[nH]1)C2`, -4.31%.
As for `Cc1cc(CC(=O)NCc2ccnc(OCC(F)(F)F)c2)no1`, the figure is -2.17%; as for `Cn1cccc1C(=O)N1CCN(Cc2ccncc2)c2ncccc2C1`, -0.395%; as for `COCCN1CC[C@]2(CN(Cc3cccnc3)C[C@H]2C)C1=O`, -4.66%.
For `c1cnc(N2CC[C@@H]3CN(Cc4ccncc4)CCO[C@@H]3C2)nc1`, the cytotoxicity at 10 µM came to 5.53%.
To `Cc1nc(CN2CCc3ncnc(C4CCOC4)c3CC2)cs1` (centres undefined) belongs 3.05%; to `Cc1nc(CO[C@@H]2CN(Cc3cccs3)[C@@H]3COC[C@@H]32)cs1`, -0.646%.
With `Cc1ccc(C2(CN3CCN(Cc4cncn4C)CC3)CC2)cc1`, the cytotoxicity at 10 µM was -13.1%.
As for `COCCN1CCC2(CC1)CN(C(C)=O)c1ccc(C)cc12`, the cytotoxicity at 10 µM came out at 3.77%.
For `COc1ccccc1-c1c[nH]c(C2CCCN2)n1` (centres undefined), the cytotoxicity at 10 µM was 0.276%.
As to `O=C1COC2(CCN(CC3CC3)CC2)CN1c1cncnc1`, the cytotoxicity at 10 µM was -1.87%.
To `O=C(NC[C@]12COC[C@H]1CN(Cc1cccnc1)C2)c1ccsc1` belongs 2.95%; to `CC(C)n1nc(Cn2cccn2)c2c1CN(C1CCOCC1)C2`, 6.98%.
Turning to `Cc1ncnc2c1CCN(Cc1cccs1)CC2`, the cytotoxicity at 10 µM was found to be 1.17%.
